Assay results taken from ChEMBL document CHEMBL5674890, “Selective inhibition of CBP/p300 HAT by A-485 results in suppression of lipogenesis and hepatic gluconeogenesis” (Cell Death Dis, 2020).

Tests used:
Assay type in all cases: organism-based
Conditions in all cases: in vivo, 168 h, time 1 weeks
[1] = Toxicity in C57BL/6 mouse supplemented with normal chow diet assessed as effect on body weight at 20 mg/kg/day, ip administered for 1 week
In short: (§1)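 Male C57BL/6 mice, 8 weeks old, on normal chow, 12 h light/dark, barrier housing. Dosed intraperitoneally 20 mg·kg−1·day−1 for 7 days alongside vehicle-injected controls. Body weight followed over treatment; food intake, VO2, VCO2, respiratory exchange ratio, and plasma total cholesterol and triglyceride recorded. Mean ± SEM, n = 5–9; t test, P < 0.05.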

[2] = Toxicity in C57BL/6 mouse supplemented with normal chow diet assessed as effect on food intake at 20 mg/kg/day, ip administered for 1 week; in short: as §1
[3] = Toxicity in C57BL/6 mouse supplemented with normal chow diet assessed as effect on oxygen consumption at 20 mg/kg/day, ip administered for 1 week; in short: as §1
[4] = Toxicity in C57BL/6 mouse supplemented with normal chow diet assessed as effect on carbon dioxide production at 20 mg/kg/day, ip administered for 1 week; in short: as §1
[5] = Toxicity in C57BL/6 mouse supplemented with normal chow diet assessed as effect on respiratory exchange ratios at 20 mg/kg/day, ip administered for 1 week; in short: as §1
[6] = Toxicity in C57BL/6 mouse supplemented with normal chow diet assessed as effect on plasma total cholesterol content at 20 mg/kg/day, ip administered for 1 week; in short: as §1
[7] = Toxicity in C57BL/6 mouse supplemented with normal chow diet assessed as effect on triglyceride levels at 20 mg/kg/day, ip administered for 1 week; in short: as §1

Measured: Activity

CNC(=O)Nc1ccc2c(c1)CC[C@@]21OC(=O)N(CC(=O)N(Cc2ccc(F)cc2)[C@@H](C)C(F)(F)F)C1=O
Non-Toxic: all assays above
